ChEMBL document CHEMBL3817776, “Discovery and Structure-Activity Relationships of the Neoseptins: A New Class of Toll-like Receptor-4 (TLR4) Agonists” (J Med Chem, 2016)
The source made the active and inactive calls.

How the values were obtained:
[1] = target: T1, Toll-like receptor 4 (Mus musculus) (UniProt Q9QUK6); assay: Agonist activity at TLR4 receptor in C57BL/6J mouse macrophages harboring MYD88 poc/poc mutant assessed as induction of TNFalpha release at 50 uM after 4 hrs by ELISA
T1 sequence (whole entry): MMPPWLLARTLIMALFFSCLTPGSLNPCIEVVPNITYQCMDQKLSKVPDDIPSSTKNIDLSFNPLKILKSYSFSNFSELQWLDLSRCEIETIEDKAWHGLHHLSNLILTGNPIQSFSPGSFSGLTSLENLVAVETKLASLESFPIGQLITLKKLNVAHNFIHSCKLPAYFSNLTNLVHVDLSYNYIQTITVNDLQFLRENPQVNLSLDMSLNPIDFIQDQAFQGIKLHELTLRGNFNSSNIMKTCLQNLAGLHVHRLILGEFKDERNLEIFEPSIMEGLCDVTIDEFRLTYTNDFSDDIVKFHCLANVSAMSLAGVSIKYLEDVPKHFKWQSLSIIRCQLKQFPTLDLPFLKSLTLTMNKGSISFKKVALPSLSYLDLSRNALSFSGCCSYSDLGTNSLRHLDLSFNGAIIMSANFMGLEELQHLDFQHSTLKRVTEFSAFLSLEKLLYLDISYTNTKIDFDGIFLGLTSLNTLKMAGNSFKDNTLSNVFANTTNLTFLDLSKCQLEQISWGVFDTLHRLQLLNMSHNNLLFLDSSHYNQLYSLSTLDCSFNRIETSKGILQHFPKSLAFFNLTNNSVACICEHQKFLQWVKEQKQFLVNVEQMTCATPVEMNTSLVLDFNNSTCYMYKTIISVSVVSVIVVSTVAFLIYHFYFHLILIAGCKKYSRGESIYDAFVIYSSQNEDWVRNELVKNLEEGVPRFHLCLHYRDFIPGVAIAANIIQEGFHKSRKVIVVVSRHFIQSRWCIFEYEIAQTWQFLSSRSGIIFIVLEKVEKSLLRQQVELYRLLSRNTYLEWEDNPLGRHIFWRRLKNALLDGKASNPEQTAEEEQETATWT
Outline: (§1)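 Macrophages taken from mice carrying disabling germline mutations or knockouts in TLR or signaling-pathway genes. Exposed to compound at 50 µM; TNF-α released into the medium measured by ELISA. Results representative of two independent experiments; error bars SEM.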

Macrophage [2] = assay: Induction of TNFalpha release in C57BL/6J mouse macrophages harboring TLR9 CpG3/CpG3 mutant at 50 uM after 4 hrs by ELISA; assay type: functional, cell-based; outline: as §1
Mus musculus [3] = assay: Adjuvant activity in C57BL/6J mouse assessed as increase in OVA-specific IgG2a levels at 250 mg/kg, im after 21 days by ELISA; assay type: functional, organism-based
Outline: (§2)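 C57BL/6 mice, 4 per group, immunized i.m. with 100 µg ovalbumin (endotoxin <1 EU/mg) plus compound in propylene glycol vehicle, or vehicle alone. OVA-specific IgG subclasses in serum titrated by ELISA at day 21. Mean ± SEM.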

Macrophage [4] = assay: Induction of TNFalpha release in C57BL/6J mouse macrophages harboring CD14 hdl/hdl mutant at 50 uM after 4 hrs by ELISA; assay type: functional, cell-based; outline: as §1
Mus musculus [5] = assay: Adjuvant activity in C57BL/6J mouse assessed as increase in OVA-specific IgG2b levels at 250 mg/kg, im after 21 days by ELISA; assay type: functional, organism-based; outline: as §2
Toll-like receptor 4 = target: T2, Toll-like receptor 4 (Mus musculus, UniProt Q9QUK6); assay: (§3) Agonist activity at TLR4 in C57BL/6J mouse macrophages assessed as stimulation of TNFalpha release after 4 hrs by ELISA
T2 sequence (Q9QUK6 whole entry): T1 sequence (whole entry)
Outline: (§4)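 Peritoneal macrophages from wild-type C57BL/6J mice, collected by PBS lavage and cultured in DMEM/10% FBS at 37 °C, 5% CO2. Seeded at 1 × 10^5 cells/well and treated 4 h with compound in DMSO (0.5% final) beside ultra-pure LPS and DMSO controls. Supernatant TNF-α measured by ELISA; mean of triplicates.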

[6] = target: T1, Toll-like receptor 4 (Mus musculus); assay: as §3; outline: as §4
Macrophage [7] = assay: Induction of TNFalpha release in C57BL/6J mouse macrophages harboring TLR6 int/int mutant at 50 uM after 4 hrs by ELISA; assay type: functional, cell-based; outline: as §1
Mus musculus [8] = assay: Adjuvant activity in C57BL/6J mouse assessed as increase in OVA-specific IgG1 levels up to 250 mg/kg, im after 21 days by ELISA; assay type: functional, organism-based; outline: as §2
Mus musculus [9] = species on record: Mus musculus; assay: Agonist activity at TLR4 lps3/lps3 mutant in C57BL/6J mouse macrophages assessed as stimulated release of TNFalpha after 4 hrs by ELISA; outline: as §1
[10] = target: T1, Toll-like receptor 4 (Mus musculus); assay: Agonist activity at TLR4 receptor in C57BL/6J mouse macrophages harboring Irak4 otiose/otiose mutant assessed as induction of TNFalpha release at 50 uM after 4 hrs by ELISA; outline: as §1
[11] = target: T1, Toll-like receptor 4 (Mus musculus); assay: Agonist activity at TLR4 receptor in C57BL/6J mouse macrophages harboring Ikbkg panr2/Y mutant assessed as induction of TNFalpha release at 50 uM after 4 hrs by ELISA; outline: as §1
Macrophage [12] = assay: Induction of TNFalpha release in C57BL/6J mouse macrophages harboring TLR2 ingd/ingd mutant at 50 uM after 4 hrs by ELISA; assay type: functional, cell-based; outline: as §1
[13] = target: T1, Toll-like receptor 4 (Mus musculus); assay: Agonist activity at TLR4 receptor in C57BL/6J mouse macrophages harboring Ticam1 Lps2/Lps2 mutant assessed as induction of TNFalpha release at 50 uM after 4 hrs by ELISA; outline: as §1
Mus musculus [14] = assay: Adjuvant activity in C57BL/6J mouse assessed as increase in OVA-specific IgG3 levels at 250 mg/kg, im after 21 days by ELISA; assay type: functional, organism-based; outline: as §2
Macrophage [15] = assay: Induction of TNFalpha release in TLR3 deficient C57BL/6J mouse macrophages at 50 uM after 4 hrs by ELISA; assay type: functional, cell-based; outline: as §1
Macrophage [16] = assay: Induction of TNFalpha release in C57BL/6J mouse macrophages harboring TLR7 rsq1/rsq1 mutant at 50 uM after 4 hrs by ELISA; assay type: functional, cell-based; outline: as §1
[17] = target: T1, Toll-like receptor 4 (Mus musculus); assay: Agonist activity at TLR4 receptor in LY96 deficient C57BL/6J mouse macrophages assessed as induction of TNFalpha release at 50 uM after 4 hrs by ELISA; outline: as §1

CC(C)(C)OC(=O)[C@H](CCc1ccccc1)NC(=O)c1ccc(N)c(CCc2ccc(O)cc2)c1
18.5 µM: EC50 (Toll-like receptor 4)
active: Activity (Macrophage [2]) | Activity (Mus musculus [3]) | Activity (Macrophage [4]) | Activity (Mus musculus [5]) | Activity [6] Dose-dependent effect | Activity (Macrophage [7]) | Activity (Mus musculus [8]) Dose-dependent effect | Activity (Macrophage [12]) | Activity (Mus musculus [14]) | Activity (Macrophage [15]) | Activity (Macrophage [16])
inactive: Activity [1] | Activity (Mus musculus [9]) | Activity [10] | Activity [11] | Activity [13] | Activity [17]
